Results gathered from unrelated publications.
Target: STE20-like serine/threonine-protein kinase (SLK, Homo sapiens, UniProt Q9H2G2)

For CCCCC(=O)Nc1ccc(-c2ccc3ncn(CCC)c(=O)c3c2)cn1, the remaining binding was 100% (binding; competition with immobilised ligand; 0.5 µM).
The inhibition of CC#CC(=O)N1CCC[C@H]1c1nc(-c2ccc(C(=O)Nc3ccccn3)cc2)c2c(N)nccn12 is reported as 0% (enzyme activity; inhibitor; 1 µM).
For C[C@]1(O)CCCN(c2nc(Nc3ccc(S(=O)(=O)N[C@H]4CC[C@H](CN5CCN(c6ccc(C7CCC(=O)NC7=O)cc6F)CC5)CC4)cc3Cl)ncc2C(F)(F)F)C1 (some centres unmarked), the remaining binding was 100% (binding; competition with immobilised ligand; 1 µM).
C[C@H]1CC[C@H](n2c3cnccc3c3cnc(Nc4ccc5c(n4)CCN(C(=O)CO)C5)nc32)CC1 gave a remaining binding of 78% (binding; competition with immobilised ligand; 1 µM).
For C=CC(=O)N1CCC([C@@H]2CCNc3c(C(N)=O)c(-c4ccc(Oc5ccccc5)cc4)nn32)CC1, the inhibition was 0% (enzyme activity; inhibitor; 1 µM).
C#Cc1cc(-c2cc(Nc3nc(N[C@@H](C)c4ccc(F)cn4)ncc3Cl)n[nH]2)ccc1C=O has an inhibition of 54.5% (enzyme activity; inhibitor; 0.2 µM).
With CN1CCN(C(=O)c2ccc(NC(=O)Nc3ccc(N(C)c4ccnc(Nc5ccc(CS(C)(=O)=O)cc5)n4)cc3)cc2)CC1 the remaining binding was 8.9% (binding; competition with immobilised ligand; 1 µM).
With CNS(=O)(=O)c1ccc(Nc2ncc(C(F)(F)F)c(N3CCC[C@](C)(O)C3)n2)c(C)c1 the remaining binding was 96% (binding; competition with immobilised ligand; 1 µM).
